Test results taken from ChEMBL document CHEMBL1123566, “Synthesis and cardiac electrophysiological activity of 2- and 3-[(substituted phenyl)alkyl]quinuclidines. Structure-activity relationships” (1987).
Several values for one entry are separate records, joined by “and”; a condition that tells them apart may be missing. Equal entries are not always repeated.

What was measured:
[1] = test system: Canis familiaris; test: Heart rate was determined by intraduodenal administration of two dosages of 30 mg/kg of compound in anesthetized dogs. Value was reported for experiment 1; type: functional, Canis lupus familiaris
Method in brief: (§1)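 Anesthetized dogs; compound given intraduodenally, generally as two doses, the second a cumulative (high) dose. LV functional refractory period and conduction time measured 15, 30 and 45 min after dosing; heart rate and blood pressure measured during nonpacing intervals. Values are % change from control, given per individual animal. Active if FRP or CT prolonged by ≥12%.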

[2] = test system: Canis familiaris; test: Heart rate was determined by intraduodenal administration of two dosages of 30 mg/kg of compound in anesthetized dogs. Value was reported for experiment 2; type: functional, Canis lupus familiaris; method in brief: as §1
[3] = test system: Canis familiaris; test: Conduction time was determined by intraduodenal administration of 30 mg/kg (high dose) of compound in anesthetized dogs. Value was reported for experiment 1; type: functional, Canis lupus familiaris; method in brief: as §1
[4] = test system: Canis familiaris; test: Conduction time was determined by intraduodenal administration of 30 mg/kg (high dose) of compound in anesthetized dogs. Value was reported for experiment 2; type: functional, Canis lupus familiaris; method in brief: as §1
[5] = test system: Canis familiaris; test: Conduction time was determined by intraduodenal administration of 10 mg/kg (low dose) of compound in anesthetized dogs. Value was reported for experiment 1; type: functional, Canis lupus familiaris; method in brief: as §1
[6] = test system: Canis familiaris; test: Conduction time was determined by intraduodenal administration of 10 mg/kg (low dose) of compound in anesthetized dogs. Value was reported for experiment 2; type: functional, Canis lupus familiaris; method in brief: as §1
[7] = test system: Canis familiaris; test: Heart rate was determined by intraduodenal administration of two dosages of 10 mg/kg of compound in anesthetized dogs. Value was reported for experiment 1; type: functional, Canis lupus familiaris; method in brief: as §1
[8] = test system: Canis familiaris; test: Heart rate was determined by intraduodenal administration of two dosages of 10 mg/kg of compound in anesthetized dogs. Value was reported for experiment 2; type: functional, Canis lupus familiaris; method in brief: as §1
[9] = test system: Canis familiaris; test: Left ventricular refractory period was determined by intraduodenal administration of 10 mg/kg (low dose) of compound in anesthetized dogs. Value was reported for experiment 1; type: functional, Canis lupus familiaris, Cardiac ventricle; details: 10 mg/kg
Method in brief: (§2)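 Anesthetized dogs received two intraduodenal doses, the second cumulative (low dose/high dose). Left ventricular FRP and CT were measured 15, 30 and 45 min after dosing. Heart rate and mean blood pressure were taken during nonpacing intervals. Values are percent change from control. The vehicle was 5% dextrose in water/tragacanth. Activity was defined as ≥12% prolongation of FRP or CT.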

[10] = test system: Canis familiaris; test: Left ventricular refractory period was determined by intravenous administration of two dosages (high/low) of 3 mg/kg of compound in anesthetized dogs. Value was reported for experiment 1; type: functional, Canis lupus familiaris, Cardiac ventricle
[11] = test system: Canis familiaris; test: Left ventricular refractory period was determined by intravenous administration of two dosages (high/low) of 3 mg/kg of compound in anesthetized dogs. Value was reported for experiment 2; type: functional, Canis lupus familiaris, Cardiac ventricle
[12] = test system: Canis familiaris; test: Left ventricular refractory period was determined by intraduodenal administration of 30 mg/kg (high dose) of compound in anesthetized dogs. Value was reported for experiment 1; type: functional, Canis lupus familiaris, Cardiac ventricle; method in brief: as §2
[13] = test system: Canis familiaris; test: Left ventricular refractory period was determined by intraduodenal administration of 30 mg/kg (high dose) of compound in anesthetized dogs. Value was reported for experiment 2; type: functional, Canis lupus familiaris, Cardiac ventricle; method in brief: as §2
[14] = test system: Canis familiaris; test: Mean arterial blood pressure was determined by intraduodenal administration of two dosages of 30 mg/kg of compound in anesthetized dogs. Value was reported for experiment 1; type: functional, Canis lupus familiaris; method in brief: as §2
[15] = test system: Canis familiaris; test: Mean arterial blood pressure was determined by intraduodenal administration of two dosages of 30 mg/kg of compound in anesthetized dogs. Value was reported for experiment 2; type: functional, Canis lupus familiaris; method in brief: as §2
[16] = test system: Canis familiaris; test: Mean arterial blood pressure was determined by intraduodenal administration of two dosages of 10 mg/kg of compound in anesthetized dogs. Value was reported for experiment 1; type: functional, Canis lupus familiaris; method in brief: as §2
[17] = test system: Canis familiaris; test: Mean arterial blood pressure was determined by intraduodenal administration of two dosages of 10 mg/kg of compound in anesthetized dogs. Value was reported for experiment 2; type: functional, Canis lupus familiaris; method in brief: as §2
[18] = organism: Canis familiaris; test: In vitro electrophysiological evaluation in canine cardiac ventricular muscle reported as maximum % change for conduction time(CT) at 0.1-10 uM concentration range; concentration at which it occurred is 0.1 uM.; type: functional, Canis lupus familiaris, Muscle tissue
Method in brief: (§3)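 Canine right ventricle and papillary muscle strips in oxygenated Tyrode's solution, fitted with stimulating and recording electrodes. The extra-stimulus conduction-interval method was adapted for in vitro use. FRP and CT were read from a conduction-interval curve before and after various compound concentrations, and expressed as percent change from control. Compounds were taken from 10 mM deionized-water stock into Tyrode's. Each strip was used once as its own control.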

[19] = organism: Canis familiaris; test: In vitro electrophysiological evaluation in canine cardiac ventricular muscle reported as % change for the functional refractory period (FRP) at 10 uM at concentration range of 0.1-10 uM; set-up: species or system Canis lupus familiaris, Muscle tissue; method in brief: as §3
[20] = organism: Canis familiaris; test: In vitro electrophysiological evaluation in canine cardiac ventricular muscle reported as maximum % change for functional refractory period (FRP) at 0.1-10 uM concentration range; concentration at which it occurred is 10 uM.; set-up: species or system Canis lupus familiaris, Muscle tissue; method in brief: as §3
[21] = organism: Canis familiaris; test: In vitro electrophysiological evaluation in canine cardiac Purkinje fibres reported as percent change Vmax at 10 uM at concentration range of 0.1-100 uM; Minimal (<10% decrease or increase in Vmax).; type: functional, organism-based; details: Canis lupus familiaris, Purkinje fiber
Method in brief: (§4)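 Canine cardiac Purkinje fibres, intracellular microelectrode recording, paced at a basic cycle length of 1 s. APD95 and Vmax read simultaneously. Compound: 10 mM stock in deionized water, diluted into Tyrode's solution, tested over the stated concentration range. Each fibre used once as its own control. Result is % change from control, given at 10 µM or as the maximum with its concentration. M = <10% decrease or an increase in Vmax.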

[22] = organism: Canis familiaris; test: In vitro electrophysiological evaluation in canine cardiac Purkinje fibres reported as percent change Vmax at 10 uM at concentration range of 0.1-10 uM; Minimal (<10% decrease or increase in Vmax).; type: functional; details: Canis lupus familiaris, Purkinje fiber; method in brief: as §4
[23] = organism: Canis familiaris; test: In vitro electrophysiological evaluation in canine cardiac Purkinje fibres reported as percent change Vmax at 10 uM at concentration range of 1-100 uM; type: functional; details: Canis lupus familiaris, Purkinje fiber; method in brief: as §4
[24] = organism: Canis familiaris; test: (§5) In vitro electrophysiological evaluation in canine cardiac occurred is 100 uM.; type: functional; details: Canis lupus familiaris; Heart
[25] = organism: Canis familiaris; test: as §5; type: functional; details: Canis lupus familiaris; Heart; remark: listed apart in the source
[26] = organism: Canis familiaris; test: In vitro electrophysiological evaluation in canine cardiac Purkinje fibres reported as percent change Vmax at 10 uM at concentration range of 0.1-100 uM; type: functional; details: Canis lupus familiaris, Purkinje fiber; method in brief: as §4
[27] = organism: Canis familiaris; test: In vitro electrophysiological evaluation in canine cardiac ventricular muscle reported as % change for conduction time(CT) at 0.1-10 uM concentration range; Minimal (<10% decrease or increase inCT).; type: functional, Canis lupus familiaris, Muscle tissue
[28] = organism: Canis familiaris; test: as §5; type: functional, organism-based; details: Canis lupus familiaris; Heart
[29] = organism: Canis familiaris; test: as §5; type: functional; details: Canis lupus familiaris; Heart; remark: listed apart in the source
[30] = organism: Canis familiaris; test: In vitro electrophysiological evaluation in canine cardiac Purkinje fibres reported as maximum percent change Vmax concentration range of 0.1-10 uM; Minimal (<10% decrease or increase in Vmax).; type: functional; details: Canis lupus familiaris; Purkinje fiber; method in brief: as §4
[31] = organism: Canis familiaris; test: (§6) In vitro electrophysiological activity in canine cardiac occurred is 10 uM.; type: functional, Canis lupus familiaris, Heart
[32] = organism: Canis familiaris; test: (§7) In vitro electrophysiological activity in canine cardiac occurred is 1 uM.; type: functional, Canis lupus familiaris, Heart
[33] = organism: Canis familiaris; test: as §6; type: functional, Canis lupus familiaris, Heart; remark: listed apart in the source
[34] = organism: Canis familiaris; test: as §7; type: functional, Canis lupus familiaris, Heart; remark: listed apart in the source
[35] = organism: Canis familiaris; test: In vitro electrophysiological evaluation in canine cardiac Purkinje fibres reported as % change for action potential duration at 10 uM at 1-100 uM concentration range; type: functional, Canis lupus familiaris, Purkinje fiber; method in brief: as §4
[36] = organism: Canis familiaris; test: In vitro electrophysiological evaluation in canine cardiac Purkinje fibres reported as % change for action potential duration at a concentration of 10 uM; type: functional, Canis lupus familiaris, Purkinje fiber; method in brief: as §4
[37] = organism: Canis familiaris; test: In vitro electrophysiological activity in canine cardiac occurred is 100 uM.; type: functional, Canis lupus familiaris, Heart
[38] = organism: Canis familiaris; test: as §7; type: functional, Canis lupus familiaris, Heart; remark: listed apart in the source

Question: With `OC1C2CCN(CC2)C1CCCc1ccc(Cl)cc1` (stereo not drawn) as the compound, how does the HR [1] read?
Answer: -14%

Question: And the HR [2]?
Answer: -9%

Question: And the CT [3]?
Answer: 7%

Question: What about the CT [4] of the same compound?
Answer: 8%

Question: And the CT [5]?
Answer: 5%

Question: What about the CT [6] of the same compound?
Answer: 4%

Question: And the HR [7]?
Answer: -6%

Question: And the HR [8]?
Answer: -7%

Question: And the “LV FRP” value [9]?
Answer: 4% and 7%

Question: What about the FRP [10] of the same compound?
Answer: 12%

Question: And the FRP [11]?
Answer: 8%

Question: And the “LV FRP” value [12]?
Answer: 3%

Question: What about the “LV FRP” value [13] of the same compound?
Answer: 9%

Question: What about the Mean blood pressure [14] of the same compound?
Answer: 14%

Question: What about the Mean blood pressure [15] of the same compound?
Answer: -3%

Question: What about the Mean blood pressure [16] of the same compound?
Answer: 14%

Question: And the Mean blood pressure [17]?
Answer: 0%

Question: And the CT [18]?
Answer: 11%

Question: What about the FRP [19] of the same compound?
Answer: 21%

Question: What about the FRP [20] of the same compound?
Answer: 21%

Question: And the Vmax [21]?
Answer: < 10%

Question: And the Vmax [22]?
Answer: < 10%

Question: What about the Vmax [23] of the same compound?
Answer: -13%

Question: What about the Vmax [24] of the same compound?
Answer: 100%

Question: What about the Vmax [25] of the same compound?
Answer: 100%

Question: And the Vmax [26]?
Answer: -24% and -20%

Question: What about the CT [27] of the same compound?
Answer: <10%

Question: What about the Vmax [28] of the same compound?
Answer: -48%

Question: What about the Vmax [29] of the same compound?
Answer: 100%

Question: What about the Vmax [30] of the same compound?
Answer: < 10%

Question: What about the APD95 [31] of the same compound?
Answer: 14% and 40%

Question: And the APD95 [32]?
Answer: 25% and 15%

Question: And the APD95 [33]?
Answer: 13%

Question: What about the APD95 [34] of the same compound?
Answer: 30%

Question: And the APD95 [35]?
Answer: 13%

Question: What about the APD95 [36] of the same compound?
Answer: 12%

Question: What about the APD95 [37] of the same compound?
Answer: -24% and -7%

Question: And the APD95 [38]?
Answer: 41%
